Source: PubChem BioAssay (Johns Hopkins Ion Channel Center)
This is a sample that favours compounds with a hit; in the whole collection about 3.5% have one here.
MrgX1 agonist: human MrgX1 receptor agonism, primary screen; Q96LB2; MrgX1-HEK293 cells, Fluo-4 calcium fluorescence, agonist mode; active compounds read high; B-score at 10 µM; 0.44% of 310,000 active; AID 588627;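 active = calcium response B-score plate-corrected fluorescence ratio at least 3 library SD, with starting fluorescence B-score inside 5 SD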
Target sequence (Q96LB2 whole entry, looked up): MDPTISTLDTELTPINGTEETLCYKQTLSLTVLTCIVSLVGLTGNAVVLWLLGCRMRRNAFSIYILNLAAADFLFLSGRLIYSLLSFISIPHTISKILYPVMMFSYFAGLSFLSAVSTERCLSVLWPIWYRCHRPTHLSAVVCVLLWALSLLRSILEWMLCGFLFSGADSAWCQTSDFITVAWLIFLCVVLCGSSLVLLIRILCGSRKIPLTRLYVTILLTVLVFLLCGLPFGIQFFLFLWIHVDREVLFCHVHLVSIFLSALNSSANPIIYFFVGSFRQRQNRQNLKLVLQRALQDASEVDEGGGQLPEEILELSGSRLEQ
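times = overnight plating, then 30 min 37 °C plus 30 min room-temperature dye loading | assay system = stable human MrgX1 HEK293 cell line | input = fifteen thousand cells per well | signal = kinetic calcium dye fluorescence, Fluo-4 NW | dosing = compound delivered in addition one of three | read-out = B-scored fluorescence response ratio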
MrgX1 antag: blocks BAM8-22 activation of human MrgX1 receptor; B-score at 10 µM; 1.3% of 310,000 active; MRGX1-HEK293 calcium flux, Fluo-4, BAM8-22 antagonism; active compounds read low; Q96LB2;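 active = calcium-response B-score plate-corrected more than 3 library SD below zero, starting fluorescence within 5 deviations, no agonist response on first addition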;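 note: peak minus trough fluorescence over baseline after final BAM8-22 challenge near maximal dose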
MrgX1 PAM: human MrgX1 positive allosteric modulation, primary screen; MrgX1-HEK293, Fluo-4 calcium flux, FDSS; active compounds read high; B-score at 10 µM; 0.63% of 310,000 active; AID 588675;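 active = plate-corrected calcium response at least 3 library SD above typical, normal starting fluorescence, not activating the receptor alone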;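 note: compound read alongside a low EC10 to EC30 dose of BAM8-22 agonist; peak minus trough fluorescence over baseline measured at the second addition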
RGS4 pot: RGS4 potentiation or activation; HEK293 M3R/inducible RGS4, carbachol calcium flux Fluo4; active compounds read low; B-score at 10 µM; 0.92% of 310,000 active; AID 463111;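 active = B-score of the integrated calcium signal more than 4 SD below the library mean, with starting fluorescence not abnormally high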;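 note: negative B-score means reduced calcium response which marks RGS4 activation or potentiation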
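Detection: kinetic calcium fluorescence imaging with Fluo4-AM dye, 2 µM / Material: HEK293 cells with stable M3R and inducible RGS4 / Schedule: recording 10 s baseline at 1 Hz, 100 s post-agonist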
RGS4 inh: inhibitors of human RGS4; HEK293 M3R/RGS4 inducible, Fluo-4 calcium flux; active compounds read high; triggered by carbachol at its EC20; 0.45% of 310,000 active; AID 463165; B-score at 10 µM; P49798;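 active = B-score, a plate-corrected calcium signal, over three deviations above library mean, with baseline fluorescence within five deviations of library mean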;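 note: RGS4 expression induced by doxycycline in cells with stable M3 receptor; B-score is computed from the integrated fluorescence ratio over baseline after carbachol; higher B-score means a larger calcium signal and so more RGS4 inhibition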
Target sequence (P49798 whole entry, looked up): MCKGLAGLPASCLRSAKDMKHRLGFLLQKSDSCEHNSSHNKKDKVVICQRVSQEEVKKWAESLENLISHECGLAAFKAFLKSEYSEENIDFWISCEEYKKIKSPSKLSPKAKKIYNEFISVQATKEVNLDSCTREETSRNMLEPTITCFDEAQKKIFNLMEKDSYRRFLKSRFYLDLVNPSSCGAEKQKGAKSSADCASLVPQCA
* = called active by the depositor.

CCN(CC)C(=O)CSc1nc2c(sc(=S)n2-c2ccccc2OC)c(=O)n1-c1ccccc1 was read as MrgX1 agonist inactive, MrgX1 antag inactive, MrgX1 PAM inactive, RGS4 pot inactive and RGS4 inh inactive.
Screening C(=Nc1cccc2c(N=Cc3ccco3)cccc12)c1ccco1 returned MrgX1 agonist 39*, MrgX1 antag inactive, MrgX1 PAM inactive, RGS4 pot inactive and RGS4 inh inactive.
Screening CCOC(=O)N/N=C(\C)c1cccs1 returned MrgX1 agonist inactive, MrgX1 antag inactive, MrgX1 PAM inactive, RGS4 pot inactive and RGS4 inh inactive.
For Nc1ncnc2c1ncn2[C@@H]1O[C@H](CO)[C@@H](O)[C@H]1O the results were MrgX1 agonist 26*, MrgX1 antag inactive, MrgX1 PAM inactive, RGS4 pot inactive and RGS4 inh inactive.
For O=C(Nc1ccc(Cl)c([N+](=O)[O-])c1)ONC1=NCCCCC1 the results were MrgX1 agonist inactive, MrgX1 antag inactive, MrgX1 PAM inactive, RGS4 pot inactive and RGS4 inh inactive.
Cc1ccc(C(=O)N/C(=C/c2ccc(-c3ccc([N+](=O)[O-])cc3)o2)C(=O)NCCCN(C)C)cc1 was read as MrgX1 agonist 45*, MrgX1 antag inactive, MrgX1 PAM inactive, RGS4 pot inactive and RGS4 inh inactive.
Cc1cc2ccc3ccccc3c2cc1CN(C)C was read as MrgX1 agonist inactive, MrgX1 antag inactive, MrgX1 PAM inactive, RGS4 pot inactive and RGS4 inh inactive.
For CC1CC(=O)c2c(cc3c(-c4c(O)cc(O)c5c(O)c6c(cc45)OC(C)CC6=O)c(O)cc(O)c3c2O)O1 (configuration not stated) the results were MrgX1 agonist inactive, MrgX1 antag -6.8*, MrgX1 PAM inactive, RGS4 pot inactive and RGS4 inh inactive.
For CC(C)(C)N1C(=O)[C@H]2[C@@H](c3ccc(Br)cc3)N3C(=O)N(c4cccc(F)c4)C(=O)[C@@]3(C)[C@H]2C1=O the results were MrgX1 agonist inactive, MrgX1 antag inactive, MrgX1 PAM inactive, RGS4 pot inactive and RGS4 inh inactive.
Screening CC(C)C(C(=O)NC1CCCC1)N(CC1CCCO1)C(=O)CNS(=O)(=O)c1ccc(F)cc1 (configuration not stated) returned MrgX1 agonist inactive, MrgX1 antag inactive, MrgX1 PAM inactive, RGS4 pot inactive and RGS4 inh inactive.
For CCOC(=O)c1nc(S(C)(=O)=O)ncc1N1CCOCC1 the results were MrgX1 agonist inactive, MrgX1 antag inactive, MrgX1 PAM inactive, RGS4 pot inactive and RGS4 inh inactive.
Screening Cc1cccc(NS(=O)(=O)c2ccc(C)c(C(=O)OCC(=O)Nc3cc(C)on3)c2)c1 returned MrgX1 agonist inactive, MrgX1 antag inactive, MrgX1 PAM inactive, RGS4 pot inactive and RGS4 inh inactive.
`COc1ccc(CCn2c(C)cc(C(=O)CSc3nnnn3-c3ccccc3)c2C)cc1OC` gave MrgX1 agonist inactive, MrgX1 antag inactive, MrgX1 PAM inactive, RGS4 pot inactive and RGS4 inh inactive.
`COc1ccc(C(=O)NC(=S)NC(C)c2ccccc2)cc1` (configuration not stated) gave MrgX1 agonist inactive, MrgX1 antag inactive, MrgX1 PAM inactive, RGS4 pot inactive and RGS4 inh inactive.
COc1ccc([N+](=O)[O-])cc1NC(=O)CSc1nccc(C)n1 was read as MrgX1 agonist inactive, MrgX1 antag inactive, MrgX1 PAM inactive, RGS4 pot inactive and RGS4 inh inactive.
`N#C/C(=N\Nc1cccc(C(F)(F)F)c1)C(=O)c1csc(-c2cccnc2)n1` gave MrgX1 agonist inactive, MrgX1 antag -5.7*, MrgX1 PAM inactive, RGS4 pot inactive and RGS4 inh inactive.
`COc1cc(/C=N/NC(N)=O)ccc1OC(=O)c1cccs1` gave MrgX1 agonist inactive, MrgX1 antag inactive, MrgX1 PAM 9.5*, RGS4 pot inactive and RGS4 inh inactive.
For O=c1c2ccccc2ncn1-c1ccccc1[N+](=O)[O-] the results were MrgX1 agonist inactive, MrgX1 antag inactive, MrgX1 PAM 13*, RGS4 pot inactive and RGS4 inh inactive.
CCCN1C(=O)/C(=C/c2ccc(C)s2)SC1=Nc1ccc(OC)cc1 was read as MrgX1 agonist inactive, MrgX1 antag inactive, MrgX1 PAM inactive, RGS4 pot inactive and RGS4 inh inactive.
O=C(/C=C/c1ccco1)NCC(=O)N/N=C/c1ccc(Cl)cc1 was read as MrgX1 agonist inactive, MrgX1 antag -5*, MrgX1 PAM inactive, RGS4 pot inactive and RGS4 inh inactive.
Screening CC1(OC(=O)c2ccco2)C(=O)C=C2C=C(C3CC3)OC=C2C1=O (configuration not stated) returned MrgX1 agonist inactive, MrgX1 antag -5*, MrgX1 PAM inactive, RGS4 pot inactive and RGS4 inh inactive.
Screening CCC(=O)Nc1cccc(C2=NOC3(C2)C[C@@H](C(N)=O)N(C(=O)c2ccccc2C(=O)c2ccccc2)C3)c1 (some centres not stated) returned MrgX1 agonist inactive, MrgX1 antag -8*, MrgX1 PAM inactive, RGS4 pot inactive and RGS4 inh inactive.
Screening CCC(C)(C)c1ccc(OCCCC[n+]2ccc(C)cc2)c(C(C)(C)CC)c1 returned MrgX1 agonist inactive, MrgX1 antag inactive, MrgX1 PAM inactive, RGS4 pot -9.3* and RGS4 inh inactive.
O=C1OCCN1C(=O)[C@H]1[C@H](c2ccc(F)cc2)C(c2ccc(F)cc2)=NN1c1ccc(Br)cc1 was read as MrgX1 agonist inactive, MrgX1 antag inactive, MrgX1 PAM inactive, RGS4 pot -9.2* and RGS4 inh inactive.
For CCC(=O)Nc1cccc(C2=NOC3(C2)C[C@@H](C(N)=O)N(C(=O)COc2ccc(Cl)cc2)C3)c1 (some centres not stated) the results were MrgX1 agonist inactive, MrgX1 antag inactive, MrgX1 PAM 8.9*, RGS4 pot inactive and RGS4 inh inactive.
Cc1ccc(C2CC(C(F)(F)F)n3nc(C(=O)NCc4c(C)nn(C)c4C)c(Cl)c3N2)cc1 (configuration not stated) was read as MrgX1 agonist inactive, MrgX1 antag inactive, MrgX1 PAM inactive, RGS4 pot inactive and RGS4 inh inactive.
